Laboratory results reported in the M2OR odorant receptor database.
Positions count from the first letter of the chain named.

Tests used:
Settings in all cases: stereoisomer not certain
OR5K1 (Homo sapiens) = target: T1, OR5K1 (Homo sapiens) (UniProt Q8NHB7)
T1 sequence (whole entry): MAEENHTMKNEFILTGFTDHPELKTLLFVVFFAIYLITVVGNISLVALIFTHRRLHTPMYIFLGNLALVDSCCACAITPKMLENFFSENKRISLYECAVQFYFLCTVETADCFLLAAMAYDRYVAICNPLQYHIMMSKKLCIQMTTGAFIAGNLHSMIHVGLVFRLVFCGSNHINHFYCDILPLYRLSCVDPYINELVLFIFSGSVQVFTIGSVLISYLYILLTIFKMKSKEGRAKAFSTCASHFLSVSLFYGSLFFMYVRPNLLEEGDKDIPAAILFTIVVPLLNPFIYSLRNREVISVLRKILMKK
In short: (§1)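 Transient luciferase assays in mammalian cell lines were common, though methods varied by source. The values come from published papers and their supplementary material, with extra details from the original authors when needed. Responsive refers to a measured signal the original authors judged statistically different from baseline, and non-responsive (inactive) to the remainder.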

OR5K2 (Homo sapiens) = target: T2, OR5K2 (Homo sapiens) (UniProt Q8NHB8)
T2 sequence (whole entry): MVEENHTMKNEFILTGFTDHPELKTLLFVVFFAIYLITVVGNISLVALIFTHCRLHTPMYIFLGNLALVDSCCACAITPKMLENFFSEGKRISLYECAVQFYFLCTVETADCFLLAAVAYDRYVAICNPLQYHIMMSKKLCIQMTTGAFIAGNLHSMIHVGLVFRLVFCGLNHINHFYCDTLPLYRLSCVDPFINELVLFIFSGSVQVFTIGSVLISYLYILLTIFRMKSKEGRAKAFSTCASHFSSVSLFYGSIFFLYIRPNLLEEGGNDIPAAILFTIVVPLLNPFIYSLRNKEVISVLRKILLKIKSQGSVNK
In short: as §1

OR5K3 (Homo sapiens) = target: T3, OR5K3 (Homo sapiens) (UniProt A6NET4)
T3 sequence (whole entry): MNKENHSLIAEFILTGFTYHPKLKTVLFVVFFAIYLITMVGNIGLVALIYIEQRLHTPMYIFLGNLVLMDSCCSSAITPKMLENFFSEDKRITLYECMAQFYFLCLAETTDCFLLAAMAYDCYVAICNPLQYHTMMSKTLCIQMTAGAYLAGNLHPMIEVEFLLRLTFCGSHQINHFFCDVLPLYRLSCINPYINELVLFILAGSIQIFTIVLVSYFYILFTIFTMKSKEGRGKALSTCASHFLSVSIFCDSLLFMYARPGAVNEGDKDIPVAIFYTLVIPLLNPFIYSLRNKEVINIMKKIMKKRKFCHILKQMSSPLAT
In short: as §1

OR5K4 (Homo sapiens) = target: T4, OR5K4 (Homo sapiens) (UniProt A6NMS3)
T4 sequence (whole entry): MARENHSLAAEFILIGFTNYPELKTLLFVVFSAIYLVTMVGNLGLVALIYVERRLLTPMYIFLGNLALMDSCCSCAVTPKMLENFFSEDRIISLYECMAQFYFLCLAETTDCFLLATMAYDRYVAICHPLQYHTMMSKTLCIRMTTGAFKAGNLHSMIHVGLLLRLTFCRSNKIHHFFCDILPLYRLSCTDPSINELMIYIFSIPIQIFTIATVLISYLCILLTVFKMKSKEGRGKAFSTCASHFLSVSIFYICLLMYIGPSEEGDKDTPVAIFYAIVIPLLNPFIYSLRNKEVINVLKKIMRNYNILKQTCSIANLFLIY
In short: as §1

OR5H2 = test system: T5, OR5H2
T5 sequence (whole entry): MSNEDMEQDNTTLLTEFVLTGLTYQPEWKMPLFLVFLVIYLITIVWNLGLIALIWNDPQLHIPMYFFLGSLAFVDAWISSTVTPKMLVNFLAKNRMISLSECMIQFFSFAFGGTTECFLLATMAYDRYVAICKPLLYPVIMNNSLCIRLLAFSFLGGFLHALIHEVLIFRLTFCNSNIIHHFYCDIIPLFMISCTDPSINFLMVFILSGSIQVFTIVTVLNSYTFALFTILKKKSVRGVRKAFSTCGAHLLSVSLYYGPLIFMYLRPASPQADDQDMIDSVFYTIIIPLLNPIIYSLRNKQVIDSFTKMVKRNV
In short: as §1

OR5H6 (Homo sapiens) = target: T6, OR5H6 (Homo sapiens) (UniProt Q8NGV6)
T6 sequence (whole entry): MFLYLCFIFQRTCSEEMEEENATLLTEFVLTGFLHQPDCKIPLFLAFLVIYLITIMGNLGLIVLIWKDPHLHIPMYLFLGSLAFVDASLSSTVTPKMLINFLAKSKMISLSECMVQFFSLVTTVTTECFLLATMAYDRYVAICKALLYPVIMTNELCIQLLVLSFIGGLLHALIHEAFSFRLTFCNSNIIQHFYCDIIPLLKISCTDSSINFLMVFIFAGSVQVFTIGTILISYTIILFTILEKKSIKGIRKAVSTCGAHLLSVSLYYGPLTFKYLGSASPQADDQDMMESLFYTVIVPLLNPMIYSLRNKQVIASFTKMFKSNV
In short: as §1

OR5H8 (Homo sapiens) = OR5H8 (Homo sapiens) (UniProt P0DN80)
In short: as §1

OR5I1 (Homo sapiens) = target: T7, OR5I1 (Homo sapiens) (UniProt Q13606)
T7 sequence (whole entry): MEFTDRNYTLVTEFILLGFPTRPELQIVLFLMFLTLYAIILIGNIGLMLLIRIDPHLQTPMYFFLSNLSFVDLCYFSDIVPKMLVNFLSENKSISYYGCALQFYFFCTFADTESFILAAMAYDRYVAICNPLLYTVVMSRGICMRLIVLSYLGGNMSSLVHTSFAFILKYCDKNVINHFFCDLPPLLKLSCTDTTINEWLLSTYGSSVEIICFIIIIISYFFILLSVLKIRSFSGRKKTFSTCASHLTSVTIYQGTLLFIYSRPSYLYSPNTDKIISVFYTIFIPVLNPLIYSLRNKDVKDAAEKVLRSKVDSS
In short: as §1

OR5J2 (Homo sapiens) = target: T8, OR5J2 (Homo sapiens) (UniProt Q8NH18)
T8 sequence (whole entry): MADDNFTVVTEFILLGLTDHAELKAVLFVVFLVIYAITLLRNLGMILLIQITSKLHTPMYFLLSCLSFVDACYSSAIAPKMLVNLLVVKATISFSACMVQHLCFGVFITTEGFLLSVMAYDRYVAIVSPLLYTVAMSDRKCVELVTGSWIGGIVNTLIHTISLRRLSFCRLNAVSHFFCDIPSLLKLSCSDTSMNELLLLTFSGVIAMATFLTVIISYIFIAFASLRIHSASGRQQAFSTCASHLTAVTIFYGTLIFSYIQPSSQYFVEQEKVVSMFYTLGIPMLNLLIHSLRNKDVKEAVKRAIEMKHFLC
In short: as §1

OR5L1 (Homo sapiens) = target: T9, OR5L1 (Homo sapiens) (UniProt Q8NGL2)
T9 sequence (whole entry): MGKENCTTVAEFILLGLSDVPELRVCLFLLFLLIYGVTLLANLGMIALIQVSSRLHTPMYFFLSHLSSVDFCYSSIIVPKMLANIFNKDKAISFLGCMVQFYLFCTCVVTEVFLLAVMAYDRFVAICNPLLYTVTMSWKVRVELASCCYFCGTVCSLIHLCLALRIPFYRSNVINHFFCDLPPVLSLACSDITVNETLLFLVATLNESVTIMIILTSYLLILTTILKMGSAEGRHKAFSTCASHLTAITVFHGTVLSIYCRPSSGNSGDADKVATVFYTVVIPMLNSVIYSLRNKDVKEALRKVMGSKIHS
In short: as §1

OR5M1 (Homo sapiens) = target: T10, OR5M1 (Homo sapiens) (UniProt Q8NGP8)
T10 sequence (whole entry): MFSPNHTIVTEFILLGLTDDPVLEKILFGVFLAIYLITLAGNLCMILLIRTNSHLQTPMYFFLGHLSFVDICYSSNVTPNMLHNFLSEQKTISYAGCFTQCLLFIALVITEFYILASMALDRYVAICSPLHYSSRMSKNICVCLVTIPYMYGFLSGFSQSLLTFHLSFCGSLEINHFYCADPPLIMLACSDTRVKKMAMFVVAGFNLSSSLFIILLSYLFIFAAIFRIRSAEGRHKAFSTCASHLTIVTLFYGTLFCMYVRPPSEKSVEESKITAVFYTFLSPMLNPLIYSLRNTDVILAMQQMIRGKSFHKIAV
In short: as §1

OR5M10 (Homo sapiens) = target: T11, OR5M10 (Homo sapiens) (UniProt Q6IEU7)
T11 sequence (whole entry): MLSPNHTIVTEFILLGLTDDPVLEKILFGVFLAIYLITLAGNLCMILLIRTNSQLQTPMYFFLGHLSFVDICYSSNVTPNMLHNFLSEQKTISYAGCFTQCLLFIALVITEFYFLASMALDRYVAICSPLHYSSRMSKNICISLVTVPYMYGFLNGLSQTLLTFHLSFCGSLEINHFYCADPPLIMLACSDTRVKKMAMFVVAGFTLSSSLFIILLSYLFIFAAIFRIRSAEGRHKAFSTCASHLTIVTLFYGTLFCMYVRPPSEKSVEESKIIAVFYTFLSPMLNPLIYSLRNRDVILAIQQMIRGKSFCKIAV
In short: as §1

OR5M11 (Homo sapiens) = target: T12, OR5M11 (Homo sapiens) (UniProt Q96RB7)
T12 sequence (whole entry): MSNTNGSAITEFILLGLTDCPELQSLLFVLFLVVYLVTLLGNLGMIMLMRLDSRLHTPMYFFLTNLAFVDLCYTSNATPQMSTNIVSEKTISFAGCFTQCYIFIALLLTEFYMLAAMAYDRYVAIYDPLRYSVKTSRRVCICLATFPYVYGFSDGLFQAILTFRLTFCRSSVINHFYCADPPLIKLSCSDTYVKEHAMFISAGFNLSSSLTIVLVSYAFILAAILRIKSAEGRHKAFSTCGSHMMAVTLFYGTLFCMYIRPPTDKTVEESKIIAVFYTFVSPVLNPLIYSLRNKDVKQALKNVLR
In short: as §1

OR5M3 (Homo sapiens) = target: T13, OR5M3 (Homo sapiens) (UniProt Q8NGP4)
T13 sequence (whole entry): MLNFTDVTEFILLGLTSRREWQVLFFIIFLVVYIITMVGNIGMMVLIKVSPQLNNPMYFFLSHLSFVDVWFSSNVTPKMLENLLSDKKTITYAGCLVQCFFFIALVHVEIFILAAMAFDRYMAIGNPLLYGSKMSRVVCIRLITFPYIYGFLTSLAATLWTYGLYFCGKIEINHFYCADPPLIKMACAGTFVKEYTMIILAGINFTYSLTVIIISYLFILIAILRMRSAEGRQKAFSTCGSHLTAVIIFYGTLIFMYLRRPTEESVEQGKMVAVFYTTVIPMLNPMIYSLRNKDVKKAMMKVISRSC
In short: as §1

OR5H1 = test system: T14, OR5H1
T14 sequence (whole entry): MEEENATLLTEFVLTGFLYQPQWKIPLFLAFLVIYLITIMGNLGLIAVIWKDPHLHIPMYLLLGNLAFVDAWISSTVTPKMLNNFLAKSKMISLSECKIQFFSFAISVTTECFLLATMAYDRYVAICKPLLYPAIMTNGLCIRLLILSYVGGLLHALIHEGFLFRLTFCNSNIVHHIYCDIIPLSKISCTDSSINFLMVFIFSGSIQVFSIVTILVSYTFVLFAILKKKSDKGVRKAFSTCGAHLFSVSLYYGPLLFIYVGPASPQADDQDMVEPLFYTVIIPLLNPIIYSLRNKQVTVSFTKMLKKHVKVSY
In short: as §1

OR5K2 L197M = test system: T15, OR5K2 L197M
T15 sequence (whole entry): T2 sequence (whole entry) with L197M
In short: as §1

OR5L2 (Homo sapiens) = target: T16, OR5L2 (Homo sapiens) (UniProt Q8NGL0)
T16 sequence (whole entry): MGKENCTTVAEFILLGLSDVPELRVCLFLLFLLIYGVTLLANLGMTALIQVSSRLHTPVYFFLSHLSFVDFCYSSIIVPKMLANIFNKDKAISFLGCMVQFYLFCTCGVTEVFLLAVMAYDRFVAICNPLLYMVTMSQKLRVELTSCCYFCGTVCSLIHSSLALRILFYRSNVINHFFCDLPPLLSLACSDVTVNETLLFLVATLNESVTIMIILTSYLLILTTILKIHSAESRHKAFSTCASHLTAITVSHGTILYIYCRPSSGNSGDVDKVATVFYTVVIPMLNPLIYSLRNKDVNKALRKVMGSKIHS
In short: as §1

OR5M1 T295R M301I = test system: T17, OR5M1 T295R M301I
T17 sequence (whole entry): T10 sequence (whole entry) with T295R, M301I
In short: as §1

OR5M3 N3Y A156T = test system: T18, OR5M3 N3Y A156T
T18 sequence (whole entry): T13 sequence (whole entry) with N3Y, A156T
In short: as §1

Measured: odorant receptor agonist call

Chain of OR5H8 (Homo sapiens) (P0DN80 whole entry): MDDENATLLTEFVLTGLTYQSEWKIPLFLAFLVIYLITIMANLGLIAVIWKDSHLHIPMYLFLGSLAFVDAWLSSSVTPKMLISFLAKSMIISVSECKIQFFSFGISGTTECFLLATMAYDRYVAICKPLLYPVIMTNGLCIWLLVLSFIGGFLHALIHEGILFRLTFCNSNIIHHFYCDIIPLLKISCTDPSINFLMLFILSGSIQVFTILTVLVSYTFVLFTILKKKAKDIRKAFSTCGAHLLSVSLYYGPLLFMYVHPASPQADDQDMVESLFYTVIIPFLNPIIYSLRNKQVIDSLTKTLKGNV

CC(=O)c1nccnc1C
inactive: OR5K2 (Homo sapiens) | OR5K3 (Homo sapiens) | OR5K4 (Homo sapiens)
active: OR5K1 (Homo sapiens)

CC(=O)c1c(C)c([N+](=O)[O-])c(C(C)(C)C)c([N+](=O)[O-])c1C
not listed: OR5K1 (Homo sapiens) | OR5H1 | OR5K2 L197M | OR5L2 (Homo sapiens) | OR5M1 T295R M301I | OR5M3 N3Y A156T
inactive: all other assays above

CCc1cnc(C)c(C)n1
inactive: OR5K1 (Homo sapiens)

CCC1OC(C)=C(O)C1=O (centres undefined)
active: OR5M3 (Homo sapiens)
not listed: OR5H8 (Homo sapiens)
inactive: all other assays above

COc1cnccn1
inactive: OR5K2 (Homo sapiens) | OR5K3 (Homo sapiens) | OR5K4 (Homo sapiens)
active: OR5K1 (Homo sapiens)

CCc1nccnc1C
inactive: OR5K2 (Homo sapiens) | OR5K3 (Homo sapiens) | OR5K4 (Homo sapiens)
active: OR5K1 (Homo sapiens)

CCC(C)c1nccnc1OC (centres undefined)
active: OR5K1 (Homo sapiens)
inactive: OR5K2 (Homo sapiens) | OR5K3 (Homo sapiens) | OR5K4 (Homo sapiens) | OR5M3 (Homo sapiens)
